In ChEMBL document CHEMBL2407036, “Flow Synthesis and Biological Studies of an Analgesic Adamantane Derivative That Inhibits P2X7-Evoked Glutamate Release” (ACS Med Chem Lett, 2013):
Active and inactive are the calls of the source.

Assays:
[1] = test system: Mus musculus; assay: Analgesic activity in Swiss albino mouse assessed as inhibition of acetic acid-induced abdominal contraction at 20 to 60 mg/kg, po measured after 30 mins; assay type: functional, organism-based; details: Abdominal cavity
[2] = organism: Rattus norvegicus; assay: Inhibition of K+ depolarization-induced [3H]D-aspartate efflux in Sprague-Dawley rat synaptosome preincubated at 0.1 uM for 8 mins by liquid scintillation counting; assay type: functional, tissue-based; details: Brain
How it was run: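 Purified rat cerebrocortical synaptosomes loaded with [3H]D-aspartate and superfused. Depolarization with KCl added for 120 s. Compound added 8 min before K+ depolarization. Evoked efflux measured as mean ± SEM of 3−12 independent experiments in triplicate.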

[3] = target: T1, P2X purinoceptor 7 (Rattus norvegicus) (UniProt Q64663); assay: Antagonist activity at P2X7 in Sprague-Dawley rat synaptosome assessed as inhibition of BzATP-induced [3H]D-aspartate efflux preincubated at 0.1 uM for 8 mins by liquid scintillation counting in absence of extracellular Ca2+; details: Brain
T1 sequence (whole entry): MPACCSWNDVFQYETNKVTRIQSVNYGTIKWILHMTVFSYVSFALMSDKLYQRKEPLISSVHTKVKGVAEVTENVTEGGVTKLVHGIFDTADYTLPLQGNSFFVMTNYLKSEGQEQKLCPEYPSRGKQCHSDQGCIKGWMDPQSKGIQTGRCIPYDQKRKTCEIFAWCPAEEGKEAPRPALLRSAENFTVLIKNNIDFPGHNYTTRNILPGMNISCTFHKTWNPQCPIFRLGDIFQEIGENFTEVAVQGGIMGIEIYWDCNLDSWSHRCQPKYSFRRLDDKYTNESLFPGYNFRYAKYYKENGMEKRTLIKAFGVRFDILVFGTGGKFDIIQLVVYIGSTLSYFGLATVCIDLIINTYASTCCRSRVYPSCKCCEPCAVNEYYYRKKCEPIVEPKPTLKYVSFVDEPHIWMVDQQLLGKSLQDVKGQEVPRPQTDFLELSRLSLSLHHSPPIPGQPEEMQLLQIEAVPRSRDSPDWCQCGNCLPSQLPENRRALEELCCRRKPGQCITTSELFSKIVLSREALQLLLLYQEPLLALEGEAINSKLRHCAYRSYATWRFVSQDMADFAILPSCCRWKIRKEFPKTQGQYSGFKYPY
How it was run: (§1)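 Purified rat cerebrocortical synaptosomes loaded with [3H]D-aspartate and superfused. 100 μM BzATP added for 120 s. Compound added 8 min before BzATP. Ca2+-free conditions used medium with 0.5 mM EGTA, added 18 min before BzATP. Log concentration–response for inhibition of evoked efflux. Mean ± SEM of 3−12 independent experiments in triplicate.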

[4] = target: T1, P2X purinoceptor 7 (Rattus norvegicus); assay: Antagonist activity at P2X7 in Sprague-Dawley rat synaptosome assessed as inhibition of BzATP-induced [3H]D-aspartate efflux preincubated at 0.1 uM for 8 mins by liquid scintillation counting; details: Brain; how it was run: as §1
[5] = test system: Rattus norvegicus; assay: Antinociceptive activity against carrageenan-induced paw edema in rat assessed as paw edema volume at 60 mg/kg, po measured after 30 mins (reference value: 2.71+/- 0.08 ml); assay type: functional
[6] = test system: Rattus norvegicus; assay: Antinociceptive activity against carrageenan-induced paw edema in rat assessed as paw edema volume at 40 mg/kg, po measured after 30 mins (reference value: 2.71+/- 0.08 ml); assay type: functional
[7] = test system: Rattus norvegicus; assay: Antinociceptive activity against carrageenan-induced paw edema in rat assessed as paw edema volume at 10 mg/kg, po measured after 30 mins (reference value: 2.71+/- 0.08 ml); assay type: functional
[8] = test system: Rattus norvegicus; assay: Antinociceptive activity against carrageenan-induced hyperalgesia in rat assessed as paw pressure at 60 mg/kg, po measured after 90 mins (reference value: 34.8 +/- 3.1 g); assay type: functional
How it was run: (§2)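 Rats received intraplantar carrageenan before oral dosing. Paw-pressure withdrawal threshold (g) was measured before treatment and at 15, 30, 60 and 90 min after it. Carrageenan-injected rats given vehicle served as reference, with saline-injected rats as a further control.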

[9] = test system: Rattus norvegicus; assay: Antinociceptive activity against carrageenan-induced hyperalgesia in rat assessed as paw pressure at 40 mg/kg, po measured after 90 mins (reference value: 34.8 +/- 3.1 g); assay type: functional; how it was run: as §2
[10] = test system: Rattus norvegicus; assay: Antinociceptive activity against carrageenan-induced hyperalgesia in rat assessed as paw pressure at 10 mg/kg, po measured after 90 mins (reference value: 34.8 +/- 3.1 g); assay type: functional; how it was run: as §2
[11] = test system: Rattus norvegicus; assay: Antinociceptive activity against carrageenan-induced hyperalgesia in rat assessed as paw pressure at 60 mg/kg, po measured after 60 mins (reference value: 31.8 +/- 2.2 g); assay type: functional; how it was run: as §2
[12] = test system: Rattus norvegicus; assay: Antinociceptive activity against carrageenan-induced hyperalgesia in rat assessed as paw pressure at 40 mg/kg, po measured after 60 mins (reference value: 31.8 +/- 2.2 g); assay type: functional; how it was run: as §2
[13] = test system: Rattus norvegicus; assay: Antinociceptive activity against carrageenan-induced hyperalgesia in rat assessed as paw pressure at 10 mg/kg, po measured after 60 mins (reference value: 31.8 +/- 2.2 g); assay type: functional; how it was run: as §2
[14] = test system: Rattus norvegicus; assay: Antinociceptive activity against carrageenan-induced hyperalgesia in rat assessed as paw pressure at 60 mg/kg, po measured after 30 mins (reference value: 30.6 +/- 3.2 g); assay type: functional; how it was run: as §2
[15] = test system: Rattus norvegicus; assay: Antinociceptive activity against carrageenan-induced hyperalgesia in rat assessed as paw pressure at 40 mg/kg, po measured after 30 mins (reference value: 30.6 +/- 3.2 g); assay type: functional; how it was run: as §2
[16] = test system: Rattus norvegicus; assay: Antinociceptive activity against carrageenan-induced hyperalgesia in rat assessed as paw pressure at 10 mg/kg, po measured after 30 mins (reference value: 30.6 +/- 3.2 g); assay type: functional; how it was run: as §2
[17] = test system: Rattus norvegicus; assay: Antinociceptive activity against carrageenan-induced hyperalgesia in rat assessed as paw pressure at 40 mg/kg, po measured after 15 mins (reference value: 32.8 +/- 2.9 g); assay type: functional; how it was run: as §2
[18] = test system: Rattus norvegicus; assay: Antinociceptive activity against carrageenan-induced hyperalgesia in rat assessed as paw pressure at 60 mg/kg, po measured after 15 mins (reference value: 32.8 +/- 2.9 g); assay type: functional; how it was run: as §2
[19] = test system: Rattus norvegicus; assay: Antinociceptive activity against carrageenan-induced hyperalgesia in rat assessed as paw pressure at 10 mg/kg, po measured after 15 mins (reference value: 32.8 +/- 2.9 g); assay type: functional; how it was run: as §2
[20] = test system: Mus musculus; assay: Analgesic activity in Swiss albino mouse assessed as inhibition of acetic acid-induced abdominal contraction at 10 to 60 mg/kg, po measured after 30 mins; assay type: functional, organism-based; details: Abdominal cavity

O=C(NC1(C(=O)NCCc2ccccc2)C2CC3CC(C2)CC1C3)c1ccccc1 (configuration not stated)
inhibition [1]: inactive

C[C@@H](NC(=O)C1(NC(=O)c2ccccc2)C2CC3CC(C2)CC1C3)C(=O)O (some centres not stated)
inhibition [1]: inactive

CCOc1ccc(Nc2ccc(/C(=C3C=C/C(=[N+](/CC)Cc4cccc(S(=O)(=O)[O-])c4)C=C/3C)c3ccc(N(CC)Cc4cccc(S(=O)(=O)[O-])c4)cc3C)cc2)cc1.[Na+] [BRILLIANT BLUE G]
inhibition [2]: inactive | inhibition [3]: Active | inhibition [4]: Active | Activity [5]: 2.21 mL | Activity [6]: 2.17 mL | Activity [7]: 2.63 mL | Activity [8]: 36.2 g | Activity [9]: 40.2 g | Activity [10]: 37.1 g | Activity [11]: 43.8 g | Activity [12]: 45.6 g | Activity [13]: 38.5 g | Activity [14]: 49.6 g | Activity [15]: 50.8 g | Activity [16]: 43.1 g | Activity [17]: 46.3 g | Activity [18]: 47.2 g | Activity [19]: 38.7 g | inhibition [20]: Active

N[C@H](c1ccccc1)[C@H](NC(=O)C1(NC(=O)c2ccccc2)C2CC3CC(C2)CC1C3)c1ccccc1 (some centres not stated)
inhibition [20]: Active
